Laboratory results from ChEMBL document CHEMBL1148603, “Inhibition of Trypanosoma cruzi hexokinase by bisphosphonates” (J Med Chem, 2006).

What was measured:
[1] = tested on: KB; assay: Cytotoxicity in human nasopharyngeal carcinoma KB cell line; format: functional; conditions: read-out: LD50 (the source's name)
In short: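 Human nasopharyngeal carcinoma KB cells were exposed to bisphosphonates up to a highest tested level of 300 µg mL-1. […] The therapeutic index was KB LD50 divided by TcHK IC50.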

[2] = tested on: Dictyostelium discoideum; assay: Cytotoxicity to Dictyostelium discoideum; format: functional, organism-based
[3] = target: T1, Hexokinase (Trypanosoma cruzi, UniProt Q8ST54); assay: Inhibitory activity against Trypanosoma cruzi hexokinase
T1 sequence (Q8ST54 whole entry): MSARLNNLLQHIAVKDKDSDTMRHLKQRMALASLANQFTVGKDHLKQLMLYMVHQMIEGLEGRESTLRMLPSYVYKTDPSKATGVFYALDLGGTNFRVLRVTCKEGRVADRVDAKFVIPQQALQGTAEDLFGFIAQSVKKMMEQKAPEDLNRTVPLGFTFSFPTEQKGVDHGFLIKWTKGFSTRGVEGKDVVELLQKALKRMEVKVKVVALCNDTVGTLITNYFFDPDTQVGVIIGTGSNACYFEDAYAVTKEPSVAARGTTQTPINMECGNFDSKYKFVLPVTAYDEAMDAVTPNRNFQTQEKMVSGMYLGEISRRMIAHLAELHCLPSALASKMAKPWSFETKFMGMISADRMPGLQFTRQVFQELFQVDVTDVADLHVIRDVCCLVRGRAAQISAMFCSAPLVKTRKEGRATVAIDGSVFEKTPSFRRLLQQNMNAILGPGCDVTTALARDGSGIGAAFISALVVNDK
In short: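 Native glycosomal T. cruzi hexokinase, purified by a previously described procedure. Activity was followed as NADPH formation at 340 nm, coupled to D-glucose-6-phosphate dehydrogenase. Inhibition was reported as IC50.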

[4] = tested on: TcHK; assay: Therapeutic index TI=LD50(KB)/IC50(TcHK); conditions: human
[5] = tested on: Trypanosoma cruzi; assay: Growth inhibition of Trypanosoma cruzi intracellular amastigotes; format: functional, organism-based
[6] = KB cells (cytotoxicity) versus TcHK enzyme

Molecule `Cc1cccnc1NC(P(=O)(O)O)P(=O)(O)O` has a CC50 [1] of 840 µM, an IC50 [2] of 3 µM and an IC50 [3] of 45.7 µM.
`O=P(O)(O)C(NC1CC1)P(=O)(O)O` [(CYCLOPROPYLAMINO)METHYLENEDIPHOSPHONIC ACID] showed a CC50 [1] of 242 µM, a selectivity ratio [4, 6] of no more than 0.8 and an IC50 [2] of 30 µM. It also gave an IC50 [3] of no less than 300 µM.
`O=P(O)(O)C(O)(Cc1cccnc1)P(=O)(O)O` [RISEDRONIC ACID] showed a CC50 [1] of 822 µM and an IC50 [3] of no less than 300 µM.
In the case of `O=P(O)(O)C(Nc1cccc(-c2ccccc2)c1)P(=O)(O)O`, the IC50 [5] is reported as 47 µM, the CC50 [1] is reported as 827 µM and the IC50 [2] is reported as 211 µM. It also gave an IC50 [3] of 1.95 µM.
Molecule `O=P(O)(O)C(Nc1cccc(-c2ccc(F)c(F)c2)c1)P(=O)(O)O` has a CC50 [1] of no less than 791 µM, a selectivity ratio [4, 6] of no less than 285 and an IC50 [2] of 77 µM. For the same molecule, the IC50 [3] was 2.75 µM.
Molecule `COCc1cccc(NC(P(=O)(O)O)P(=O)(O)O)c1` has a CC50 [1] of no less than 964 µM, a selectivity ratio [4] greater than 237 and an IC50 [2] of 253 µM. For the same molecule, the IC50 [3] was 4.07 µM.
Molecule `CCn1c2ccccc2c2cc(NC(P(=O)(O)O)P(=O)(O)O)ccc21` has an IC50 [5] of 2.2 µM, a CC50 [1] of 698 µM and an IC50 [2] of 2050 µM. For the same molecule, the IC50 [3] was 0.81 µM.
`CC(C)(C)c1cccc(NC(P(=O)(O)O)P(=O)(O)O)c1` gave an IC50 [2] of 75 µM and an IC50 [3] of no less than 300 µM.
`O=P(O)(O)C(Nc1ccc(F)c(-c2ccccc2)c1)P(=O)(O)O` was tested, and the IC50 [3] was 3.63 µM.
Work on `O=c1ccc(-c2cccc(CC(O)(P(=O)(O)O)P(=O)(O)O)c2)c[nH]1` yielded an IC50 [3] of no less than 300 µM.
In the case of `CCCCN(CC)C(P(=O)(O)O)P(=O)(O)O` [(BUTYL(ETHYL)AMINO)METHYLENEDIPHOSPHONIC ACID], the CC50 [1] is reported as no less than 1060 µM, the IC50 [2] is reported as 4 µM and the IC50 [3] is reported as no less than 300 µM.
Work on `O=P(O)(O)C(Nc1cccc(CO)c1)P(=O)(O)O` yielded a CC50 [1] of no less than 980 µM, a selectivity ratio [4] of no less than 67 and an IC50 [2] of 351 µM. It also gave an IC50 [3] of 14.8 µM.
`O=P(O)(O)C(O)(C[n+]1ccccc1)P(=O)(O)O` gave a CC50 [1] of no less than 1060 µM, an IC50 [2] of 3 µM and an IC50 [3] of no less than 300 µM.
Work on `O=P(O)(O)C(Nc1cccc(-c2ccc(O)nc2)c1)P(=O)(O)O` yielded an IC50 [3] of no less than 300 µM.
Work on `O=P(O)(O)C(O)(C[n+]1cccc(-c2ccccc2)c1)P(=O)(O)O` yielded a CC50 [1] of 12 µM, a selectivity ratio [4, 6] of no more than 0.04 and an IC50 [2] of 3 µM. The IC50 [3] was no less than 300 µM.
`Cc1cc(-c2cccc(CC(O)(P(=O)(O)O)P(=O)(O)O)c2)c(F)cc1F` showed an IC50 [3] of 2.29 µM.
Work on `O=P(O)(O)C(O)(c1cccc(-c2ccccc2)c1)P(=O)(O)O` yielded a CC50 [1] of 797 µM, a selectivity ratio [4] of 23 and an IC50 [2] of 103 µM. It also gave an IC50 [3] of 34.7 µM.
`O=P(O)(O)C(O)(Cn1cnc2ccccc21)P(=O)(O)O` showed an IC50 [2] of 2 µM and an IC50 [3] of no less than 300 µM.
With `C[C@H](NC(P(=O)(O)O)P(=O)(O)O)c1cccc2ccccc12` the IC50 [2] was 7 µM and the IC50 [3] was no less than 300 µM.
`O=P(O)(O)C(Cc1cccc(-c2ccccc2)c1)S(=O)(=O)O` (centres undefined) showed an IC50 [3] of no less than 300 µM.
Molecule `O=P(O)(O)C(O)(Cc1ccncc1)P(=O)(O)O` has a CC50 [1] of 1040 µM and an IC50 [3] of 12.6 µM.
Molecule `Cc1cccc(Cc2ccc[n+](CC(O)(P(=O)(O)O)P(=O)(O)O)c2)c1` has a CC50 [1] of 728 µM, a selectivity ratio [4, 6] of no more than 2.4 and an IC50 [2] of 889 µM. For the same molecule, the IC50 [3] was no less than 300 µM.
For `CC1CCN(C(P(=O)(O)O)P(=O)(O)O)CC1`, the CC50 [1] was 446 µM, the selectivity ratio [4, 6] was no more than 1.5 and the IC50 [2] was 2 µM. For the same molecule, the IC50 [3] was no less than 300 µM.
For `O=P(O)(O)CNc1cccc(-c2ccccc2)c1`, the IC50 [3] was no less than 300 µM.
`CCCCCCCCCC(O)(P(=O)(O)O)P(=O)(O)O` was tested, and the CC50 [1] was no less than 892 µM and the IC50 [2] was 10 µM.
`CCCCCCCc1ccc(NC(P(=O)(O)O)P(=O)(O)O)cc1` showed a CC50 [1] of 211 µM, an IC50 [2] of 10 µM and an IC50 [3] of 1.45 µM.
`CCCNC(P(=O)(O)O)P(=O)(O)O` [(PROPYLAMINO)METHYLENEDIPHOSPHONIC ACID] showed a CC50 [1] of 457 µM, a selectivity ratio [4, 6] of no more than 1.5 and an IC50 [2] of 4 µM. It also gave an IC50 [3] of no less than 300 µM.
`O=P(O)(O)C(O)(Cn1cnc(-c2ccccc2)c1)P(=O)(O)O` gave an IC50 [2] of 122 µM and an IC50 [3] of 1.82 µM.
In the case of `CCOC(=O)C(Cc1cccc(-c2ccccc2)c1)P(=O)(O)O` (centres undefined), the IC50 [3] is reported as no less than 300 µM.
With `CN(CCOc1ccccc1)CCC(O)(P(=O)(O)O)P(=O)(O)O` the CC50 [1] was 311 µM, the IC50 [2] was 2 µM and the IC50 [3] was no less than 300 µM.
Molecule `O=P(O)(O)C(Nc1ccc(Cl)cc1Cl)P(=O)(O)O` [2,4-DICHLOROPHENYLAMINOMETHYLENEBISPHOSPHONIC ACID] has an IC50 [3] of no less than 300 µM.
`O=P(O)(O)C(CNc1cccc(-c2ccccc2)c1)P(=O)(O)O` was tested, and the CC50 [1] was no less than 560 µM, the selectivity ratio [4, 6] was no less than 162 and the IC50 [2] was 62 µM. The IC50 [3] was 3.47 µM.
`O=P(O)(O)C(O)(CC12CC3CC(CC(C3)C1)C2)P(=O)(O)O` gave an IC50 [3] of no less than 300 µM.
`O=[N+]([O-])c1cccc(NC(P(=O)(O)O)P(=O)(O)O)c1` [(3-NITROPHENYLAMINO)METHYLENEDIPHOSPHONIC ACID] showed a CC50 [1] of no less than 635 µM, a selectivity ratio [4, 6] of no less than 266 and an IC50 [2] of 78 µM. For the same molecule, the IC50 [3] was 2.4 µM.
`O=P(O)(O)C(Nc1ncccc1OCc1ccccc1)P(=O)(O)O` gave a CC50 [1] of no less than 765 µM, an IC50 [2] of 1 µM and an IC50 [3] of no less than 300 µM.
In the case of `O=P(O)(O)C(Nc1cccc(Br)c1)P(=O)(O)O`, the CC50 [1] is reported as no less than 771 µM, the selectivity ratio [4] is reported as no less than 812 and the IC50 [2] is reported as 112 µM. The IC50 [3] was 0.95 µM.
Work on `O=P(O)(O)C(CN[C@@H](CO)c1ccccc1)P(=O)(O)O` yielded an IC50 [3] of no less than 300 µM.
`C[N+](C)=c1ccn(CC(O)(P(=O)(O)O)P(=O)(O)O)cc1` gave an IC50 [2] of 30 µM and an IC50 [3] of no less than 300 µM.
In the case of `COc1ccc(NC(P(=O)(O)O)P(=O)(O)O)cn1`, the CC50 [1] is reported as 302 µM, the selectivity ratio [4, 6] is reported as no more than 1 and the IC50 [2] is reported as 52 µM. The IC50 [3] was no less than 300 µM.
